One series concerns the target T1, Progesterone receptor (Homo sapiens, UniProt P06401).
T1 sequence (P06401 whole entry): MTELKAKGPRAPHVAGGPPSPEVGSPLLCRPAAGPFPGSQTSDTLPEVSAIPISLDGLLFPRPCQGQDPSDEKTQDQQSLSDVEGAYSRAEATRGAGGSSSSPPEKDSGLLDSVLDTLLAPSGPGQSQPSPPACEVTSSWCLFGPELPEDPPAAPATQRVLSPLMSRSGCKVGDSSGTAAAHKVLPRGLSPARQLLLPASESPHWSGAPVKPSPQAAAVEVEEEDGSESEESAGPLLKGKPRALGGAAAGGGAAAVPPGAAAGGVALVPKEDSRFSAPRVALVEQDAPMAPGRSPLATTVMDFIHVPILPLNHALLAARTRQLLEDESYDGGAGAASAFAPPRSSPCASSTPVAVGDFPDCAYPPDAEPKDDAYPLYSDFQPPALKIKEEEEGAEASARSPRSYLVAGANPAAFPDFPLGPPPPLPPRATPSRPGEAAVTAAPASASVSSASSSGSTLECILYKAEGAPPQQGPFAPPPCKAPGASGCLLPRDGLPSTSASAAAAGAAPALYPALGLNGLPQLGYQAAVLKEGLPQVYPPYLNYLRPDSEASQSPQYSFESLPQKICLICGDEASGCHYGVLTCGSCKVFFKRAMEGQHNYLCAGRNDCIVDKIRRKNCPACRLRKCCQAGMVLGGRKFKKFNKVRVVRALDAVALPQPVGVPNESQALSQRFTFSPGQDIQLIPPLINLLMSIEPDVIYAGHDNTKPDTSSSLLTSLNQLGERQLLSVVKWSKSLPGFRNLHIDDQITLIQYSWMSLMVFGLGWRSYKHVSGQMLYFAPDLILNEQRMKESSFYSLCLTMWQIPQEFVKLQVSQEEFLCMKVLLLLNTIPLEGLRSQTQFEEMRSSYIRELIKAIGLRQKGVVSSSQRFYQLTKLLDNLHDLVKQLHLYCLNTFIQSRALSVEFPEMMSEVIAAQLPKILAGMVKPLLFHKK
As to the kind of experiment: Binding affinity to progesterone receptor by fluorescence polarization assay. The gist of the method: (§1)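 Fluorescence polarization competition of test compound against a fluorescently labelled ligand for binding to full-length receptor or its ligand-binding domain.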

Another series concerns the target T2, Androgen receptor (Homo sapiens, UniProt P10275).
T2 sequence (P10275 whole entry): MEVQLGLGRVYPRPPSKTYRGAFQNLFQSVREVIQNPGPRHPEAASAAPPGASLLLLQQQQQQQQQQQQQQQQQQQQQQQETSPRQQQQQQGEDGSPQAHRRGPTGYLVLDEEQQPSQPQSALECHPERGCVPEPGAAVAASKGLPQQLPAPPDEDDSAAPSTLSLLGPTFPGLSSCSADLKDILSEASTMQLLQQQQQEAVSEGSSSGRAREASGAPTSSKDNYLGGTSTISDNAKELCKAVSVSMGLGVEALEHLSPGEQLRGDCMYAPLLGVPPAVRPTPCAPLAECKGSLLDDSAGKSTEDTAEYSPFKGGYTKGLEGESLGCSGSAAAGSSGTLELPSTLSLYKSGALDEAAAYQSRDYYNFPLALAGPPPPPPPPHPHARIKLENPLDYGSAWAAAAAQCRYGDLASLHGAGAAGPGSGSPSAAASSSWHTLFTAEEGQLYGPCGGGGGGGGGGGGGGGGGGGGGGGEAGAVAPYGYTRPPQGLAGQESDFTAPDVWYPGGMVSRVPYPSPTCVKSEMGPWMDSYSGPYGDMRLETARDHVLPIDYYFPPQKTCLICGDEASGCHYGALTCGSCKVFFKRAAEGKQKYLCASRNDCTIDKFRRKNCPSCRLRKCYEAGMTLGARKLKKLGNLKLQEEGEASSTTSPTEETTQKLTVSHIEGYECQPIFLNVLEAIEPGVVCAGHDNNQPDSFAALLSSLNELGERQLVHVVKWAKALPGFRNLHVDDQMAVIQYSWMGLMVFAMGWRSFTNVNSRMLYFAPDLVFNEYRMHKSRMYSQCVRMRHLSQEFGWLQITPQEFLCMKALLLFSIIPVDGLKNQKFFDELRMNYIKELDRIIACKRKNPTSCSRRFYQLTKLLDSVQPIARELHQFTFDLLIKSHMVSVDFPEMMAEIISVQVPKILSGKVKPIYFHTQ
As to the kind of experiment: Binding affinity to androgen receptor by fluorescence polarization assay. The gist of the method:
as §1

The target of a further series is T3, Estrogen receptor (Homo sapiens, UniProt P03372).
T3 sequence (P03372 whole entry): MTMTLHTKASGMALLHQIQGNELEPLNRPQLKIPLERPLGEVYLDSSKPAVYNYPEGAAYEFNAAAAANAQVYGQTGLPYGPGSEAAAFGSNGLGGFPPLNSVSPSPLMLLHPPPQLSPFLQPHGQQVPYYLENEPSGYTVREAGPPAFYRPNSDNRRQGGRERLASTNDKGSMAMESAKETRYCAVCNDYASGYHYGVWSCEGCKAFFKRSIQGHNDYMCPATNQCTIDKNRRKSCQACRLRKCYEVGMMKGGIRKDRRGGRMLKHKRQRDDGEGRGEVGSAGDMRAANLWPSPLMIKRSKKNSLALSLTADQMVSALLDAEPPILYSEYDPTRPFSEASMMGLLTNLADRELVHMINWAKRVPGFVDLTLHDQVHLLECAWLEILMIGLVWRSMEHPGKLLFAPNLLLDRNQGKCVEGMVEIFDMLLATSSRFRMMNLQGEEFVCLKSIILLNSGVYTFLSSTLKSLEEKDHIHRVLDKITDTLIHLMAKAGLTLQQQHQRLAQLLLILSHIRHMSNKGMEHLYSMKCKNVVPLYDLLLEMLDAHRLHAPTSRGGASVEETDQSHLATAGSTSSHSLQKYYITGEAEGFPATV
As to the kind of experiment: Binding affinity to ERalpha by fluorescence polarization assay. In short, it runs like this:
as §1

Series [1] deals with T4, Mineralocorticoid receptor (Homo sapiens, UniProt P08235).
T4 sequence (P08235 whole entry): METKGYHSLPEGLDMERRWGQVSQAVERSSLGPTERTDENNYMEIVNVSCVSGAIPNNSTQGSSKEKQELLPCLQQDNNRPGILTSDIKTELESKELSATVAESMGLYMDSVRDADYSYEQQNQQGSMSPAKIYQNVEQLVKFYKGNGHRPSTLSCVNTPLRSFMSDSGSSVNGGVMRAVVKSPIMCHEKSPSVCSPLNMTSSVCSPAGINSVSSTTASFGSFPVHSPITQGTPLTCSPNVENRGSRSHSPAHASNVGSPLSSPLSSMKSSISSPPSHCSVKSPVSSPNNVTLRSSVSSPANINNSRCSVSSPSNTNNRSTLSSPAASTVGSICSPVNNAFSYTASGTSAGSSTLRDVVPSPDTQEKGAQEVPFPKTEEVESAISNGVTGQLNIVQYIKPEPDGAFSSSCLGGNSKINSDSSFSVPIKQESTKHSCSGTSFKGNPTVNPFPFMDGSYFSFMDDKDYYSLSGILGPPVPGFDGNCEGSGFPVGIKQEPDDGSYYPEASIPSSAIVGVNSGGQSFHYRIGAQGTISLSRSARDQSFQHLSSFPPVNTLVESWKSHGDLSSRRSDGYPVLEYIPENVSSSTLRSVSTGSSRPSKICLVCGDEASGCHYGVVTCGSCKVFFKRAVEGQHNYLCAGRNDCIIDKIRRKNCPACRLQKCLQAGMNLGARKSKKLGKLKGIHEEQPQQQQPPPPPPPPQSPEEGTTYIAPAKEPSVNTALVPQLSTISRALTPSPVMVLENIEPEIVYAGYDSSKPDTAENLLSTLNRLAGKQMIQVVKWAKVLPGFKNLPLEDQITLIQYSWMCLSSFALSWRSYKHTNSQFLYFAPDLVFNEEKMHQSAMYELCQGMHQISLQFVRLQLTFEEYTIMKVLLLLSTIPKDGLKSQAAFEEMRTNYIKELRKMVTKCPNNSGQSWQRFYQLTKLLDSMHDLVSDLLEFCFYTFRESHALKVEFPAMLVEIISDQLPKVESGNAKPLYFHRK
As to the kind of experiment: Agonist activity at mineralocorticoid receptor in human A549 cells. It counts as functional, cell-based.

For series [2], the system named is Rattus norvegicus. As to the kind of experiment: Toxicity in Sprague-Dawley rat assessed as induction of TAT activity in liver homogenates at 30 mg/kg, po after 6 hrs. To be noted: in vivo. It counts as organism-based. Also on record: dose 30 mg/kg, route oral. The gist of the method: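 Male SD rats, fasted, single oral dose. Liver was biopsied 6 h postdose, snap frozen, homogenised in 150 mM KCl and centrifuged. Protein-normalised supernatants were assayed for TAT activity, read as OD at 340 nm. Values are given as % of TAT activity in prednisolone-treated (30 mg/kg) rats.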

The subject of series [3] is Rattus norvegicus. As to the kind of experiment: Antiinflammatory activity against carrageenan-induced paw edema Sprague-Dawley rat model assessed as inhibition of hind paw swelling at 30 mg/kg, po measured after 5 hrs post carrageenan challenge. The series is classed as functional. The gist of the method: (§2)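 Male SD rats, fasted overnight plus up to 6 h more. Baseline hind paw volume taken by water plethysmometer. A single oral dose was given in a biologically acceptable medium. 2 h later, under anaesthesia, 1% carrageenan in PBS was injected subcutaneously into both hind paws. Volume was read 3 h post challenge, and swelling was taken as post-challenge minus baseline.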

Series [4] has as its system Rattus norvegicus. As to the kind of experiment: Toxicity in Sprague-Dawley rat assessed as increase in serum glucose level at 30 mg/kg, po after 6 hrs. The series is classed as organism-based. Also on record: dose 30 mg/kg, route oral. The conditions noted are these: in vivo. The gist of the method: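 Male SD rats, fasted overnight plus up to 6 h, were given a single oral dose in a biologically acceptable medium. At 6 h they were euthanised with CO2, and blood was taken by intracardiac puncture. Serum glucose was measured by the hexokinase method on an automated chemistry analyzer.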

In series [5] the test system is Rattus norvegicus. As to the kind of experiment: Antiinflammatory activity in po dosed carrageenan-induced paw edema Sprague-Dawley rat model assessed as inhibition of hind paw swelling after 5 hrs post carrageenan challenge. The series is classed as functional. In short, it runs like this: as §2

Each structure is given as a SMILES string.

With `CC(C)(C(=O)Nc1nncs1)[C@@H](c1ccccc1)c1ccc(O)c(F)c1`, the values for the Ki at Progesterone receptor, at Androgen receptor and at Estrogen receptor were 55 nM, 993 nM and > 50000 nM, respectively. The half-maximal effective concentration (EC50) in series [1] was > 5000 nM.

On to `C[C@]12C=CC(=O)C=C1CC[C@@H]1[C@@H]2[C@@H](O)C[C@@]2(C)[C@H]1CC[C@]2(O)C(=O)CO` [PREDNISOLONE], for which the Activity result in the series with Rattus norvegicus [2] and in the series with Rattus norvegicus [4] was “Toxic” throughout. Further, the “inhibition (INH)” value in the series with Rattus norvegicus [3] (30 mg/kg) turned out to be 42%. In the series with Rattus norvegicus [3] (Rattus norvegicus, Sprague-Dawley, po, 5 h), the inhibition in vivo at 30 mg/kg worked out at 57%. The 50% effective dose (ED50) in the series with Rattus norvegicus [5] is 19 mg/kg. Also, the Ki on Estrogen receptor was > 5000 nM. For the same compound, a half-maximal effect in series [1] (EC50) was put at 2 nM.

The values are drawn from ChEMBL document CHEMBL1799968, “Dimethyl-diphenyl-propanamide derivatives as nonsteroidal dissociated glucocorticoid receptor agonists” (J Med Chem, 2010).
